This is an account of results in ChEMBL document CHEMBL4513216, “Probing the Open Global Health Chemical Diversity Library for Multistage-Active Starting Points for Next-Generation Antimalarials” (ACS Infect Dis, 2020).

A short description of this data set: Toxicity liver stage against HepG2, at 10uM. Further details: test concentration 10 uM, cell line HepG2-A16-CD81EGFP. In kind it is cell-based. The note with it: human, HepG2-A16-CD81EGFP cells; read-out: INHIBITION
The gist of the method:
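Uninfected HepG2-A16-CD81EGFP cells, 3 × 10^3 per well, 1536-well, plated on prespotted compound at 10 μM final, parasite-free screening media added to match infected plates; puromycin 10 μM positive, DMSO 0.5% negative; run in parallel with 48 h PbLuc assay at 37 °C, 5% CO2; viability by CellTiter-Glo luminescence, normalized to controls.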
Consider `CCc1ncc2c(n1)CN(C(=O)c1c(C)[nH]c(C(C)=O)c1C)C2`, for which the cytotoxicity at 10 µM is -45.9%.

`CC(=O)NCCNC(=O)c1cnc(-c2ccccc2)nc1`: the cytotoxicity at 10 µM came out at 6.56%.

Consider `CC(C(=O)N1CCN(CCOc2ccccc2)CC1)n1cncn1` (stereo not given), for which the cytotoxicity at 10 µM was -4.88%.

As for `Cc1ccnc(OC[C@]23COC[C@H]2CN(C(=O)c2ccnn2C)C3)n1`, the cytotoxicity at 10 µM came out at 3.16%.

For `COCCCN(C)C(=O)Cn1cccc(OC)c1=O`, the cytotoxicity at 10 µM turned out to be 7.52%.

As to `CCN(CC)C(=O)CN1CCC(c2nc(C)c3c(n2)N(C)CCC3)CC1`, the cytotoxicity at 10 µM is 4.14%.

For `O=C(CCOCc1ccccc1)N1CCCC1c1noc(C2CC2)n1` (stereo not given), the cytotoxicity at 10 µM is -4.74%.

As for `Cc1nccn1-c1ccccc1CNC(=O)c1cn(CCN)nn1`, the cytotoxicity at 10 µM was 1.58%.

As to `CN1C[C@@H]2COC[C@]2(C(=O)NCc2cccs2)C1`, the cytotoxicity at 10 µM came out at 9.22%.

Turning to `CCc1nnc(Nc2cccc(C3CCN(S(=O)(=O)N(C)C)CC3)n2)s1`, the cytotoxicity at 10 µM was -16.2%.

On to `COCCN(Cc1ccc(C)o1)C(=O)Nc1nnc(C(F)F)s1`, for which the cytotoxicity at 10 µM came to 1.24%.

As for `CCCc1nc(N2CCSCC2)c2c(n1)c(C)nn2CC`, the cytotoxicity at 10 µM was 8.05%.

In the case of `O=C(NCCc1ccncc1)c1cccnc1OCC(F)(F)F`, the cytotoxicity at 10 µM was 5.03%.

As for `CCCN(CCN(C)C)C(=O)Cc1cn2ccsc2n1`, the cytotoxicity at 10 µM stood at 0.27%.

With `O=C(NCCn1ccc(-c2ccncc2)n1)c1ccc2c(c1)OCO2`, the cytotoxicity at 10 µM came to 6.03%.

`Cc1nn(C)c2nc(NC(C)c3nnn[nH]3)sc12` (stereo not given): the cytotoxicity at 10 µM was -0.909%.

Regarding `Cc1nc(CN2CCCCC2CCc2cccs2)co1` (stereo not given), the cytotoxicity at 10 µM was -2.36%.

Take `O=C(c1cccnc1)C1CCCN(c2nnc(C3CC3)o2)C1` (stereo not given): the cytotoxicity at 10 µM turned out to be 6.59%.

Turning to `O=C(Cc1ccccn1)N1C[C@H]2CN(Cc3ccccn3)C[C@H]2C1`, the cytotoxicity at 10 µM is -108%.

`CC(=O)N[C@@H]1CN(C2CCN(c3cccc(Cl)c3)CC2)C[C@H]1C(C)C`: the cytotoxicity at 10 µM stood at 1.6%.

Consider `c1ncn(Cc2ccc(CNCc3ccc4c(c3)OCCO4)cc2)n1`, for which the cytotoxicity at 10 µM was -1.66%.

On to `Cc1noc(C)c1CN1CCc2c(CNc3nccs3)n[nH]c2C1`, for which the cytotoxicity at 10 µM came to 5.28%.

In the case of `O=c1cc(N2CCCCC2)cnn1Cc1noc(C2CCCO2)n1` (stereo not given), the cytotoxicity at 10 µM is -47.1%.

On to `Cn1cc(CN2C[C@H]3CCN(C(=O)c4cscn4)C[C@H]3C2)cn1`, for which the cytotoxicity at 10 µM was 4.12%.

As to `COc1cccc(-c2n[nH]cc2CNC2CCN(C3CC3)CC2)c1`, the cytotoxicity at 10 µM was -3.78%.

As to `O=C(N1CCCCC1)N1CCCC1c1nnc2n1CCNC2` (stereo not given), the cytotoxicity at 10 µM stood at 13.6%.

On to `Cc1ccc(CN2CCO[C@H]3[C@H](OCc4cccnc4)CC[C@@H]32)o1`, for which the cytotoxicity at 10 µM worked out at 6.22%.

For the compound `CNC(=O)c1ccc(CNc2ccncc2Cl)cc1`, the cytotoxicity at 10 µM is 17.7%.

Take `O=C(c1cc(-c2cccs2)on1)N1CCCCC1Cn1cccn1` (stereo not given): the cytotoxicity at 10 µM was -2.93%.

For `COc1ncccc1NC(=O)N1CCCC(CNC(=O)OC(C)(C)C)C1` (stereo not given), the cytotoxicity at 10 µM was -1.71%.

On to `CN1CCC(N(CCc2ccccc2)C(=O)c2ccc(C#N)cc2)CC1`, for which the cytotoxicity at 10 µM is -2.37%.

For `CCc1ccc(CN2C[C@@H](c3nc(C)no3)C[C@H]3OCC[C@H]32)o1`, the cytotoxicity at 10 µM was -75.8%.

In the case of `CN(CC(C)(CO)CO)C(=O)Nc1cc(F)cc(Cl)c1`, the cytotoxicity at 10 µM was -0.19%.

`Cc1ncsc1CN1CC[C@H]2OCC[C@@]2(C(=O)N(C)C)C1`: the cytotoxicity at 10 µM worked out at 2.93%.

For the compound `CC(=O)c1nn(-c2ccccc2)c(C)c1C(C)=O`, the cytotoxicity at 10 µM was found to be 2.27%.

In the case of `O=C(CCOCc1ccccc1)NS(=O)(=O)N1CCOc2ccccc21`, the cytotoxicity at 10 µM amounted to 9.15%.

For the compound `Cc1cc(-c2cnc(C3CC3)nc2CN(C)C(=O)c2ccccn2)on1`, the cytotoxicity at 10 µM is -45%.

As to `CC(=O)N(C)c1nc(CN2CCCC2Cn2nc(C)cc2C)cs1` (stereo not given), the cytotoxicity at 10 µM was -10.3%.

For `CC(=O)c1cn(CCC(=O)Nc2c3c(nn2C)CSC3)c2ccccc12`, the cytotoxicity at 10 µM is -1.93%.

For `Cc1cc(C(=O)N2CCC(n3cc(CO)nn3)CC2)ccc1F`, the cytotoxicity at 10 µM is -4.73%.

For `Cc1ccc(C(=O)NC2CCN(C(=O)Nc3ccncc3)CC2)o1`, the cytotoxicity at 10 µM turned out to be 1.48%.

For the compound `O=C(NC1CCN(c2ccccc2Br)C1)c1c[nH]nn1` (stereo not given), the cytotoxicity at 10 µM was -17.9%.

As to `CNC(=O)[C@@H]1C[C@@H](NC(=O)CCCc2cccs2)CN1C1CCOCC1`, the cytotoxicity at 10 µM is -0.828%.

As for `Cc1cc(NC(=O)CN2CCN(c3nc(C)cs3)C(C)C2)on1` (stereo not given), the cytotoxicity at 10 µM is -1.81%.

`Nc1cc2c(nn1)CCN(C(=O)c1csc(-c3ccccc3)n1)C2`: the cytotoxicity at 10 µM was -12.4%.

`CC(Cn1cccn1)NC(=O)NCCN1CCc2ccccc2C1` (stereo not given): the cytotoxicity at 10 µM is -4.45%.

For the compound `Cc1nsc(C(=O)N2CCc3ccccc3C2)n1`, the cytotoxicity at 10 µM amounted to 5.86%.

For the compound `Cc1c(S(=O)(=O)NC2CC2)cc2c(C)cc(=O)n3c2c1CCC3`, the cytotoxicity at 10 µM is -1.95%.

As to `CCOc1ccccc1CCC(=O)Nc1c(C)nn(C)c1C`, the cytotoxicity at 10 µM is -3.91%.

Take `Cc1ccc(C(=O)N2C[C@@H]3CCCO[C@@H]3[C@H](N3CCCC3)C2)cn1`: the cytotoxicity at 10 µM was -3.8%.

Take `CN1CC[C@H]2CN(C(=O)c3csc(Cc4ccccc4)n3)C[C@H]21`: the cytotoxicity at 10 µM is -2.45%.

With `CC(C(=O)N1CCCC1)N1CCC(c2nccn2Cc2cscn2)CC1` (stereo not given), the cytotoxicity at 10 µM was 2.79%.

With `CC(C)n1cc(C(=O)N2Cc3ccccc3OC3(CCOCC3)C2)cn1`, the cytotoxicity at 10 µM was 6.61%.

In the case of `O=C(CN1CCC2(CCCN(CCO)C2=O)C1)NCCc1ccccc1` (stereo not given), the cytotoxicity at 10 µM came out at 0.174%.

Regarding `CC(O)CNC(=O)NCc1cccnc1OC1CCCC1` (stereo not given), the cytotoxicity at 10 µM was determined as 2.29%.

Turning to `COc1cc(N2CCC3(CCCN3Cc3ccn(C)n3)CC2)ncn1`, the cytotoxicity at 10 µM came to 4.89%.

Take `O=C(NC1CC1)[C@H]1CN(Cc2ccc3c(c2)OCO3)C[C@H]2OCC[C@@H]12`: the cytotoxicity at 10 µM came to 3.56%.

Take `Cn1cc(-c2cc(-c3cnn(C)c3)n(CC(=O)NC3CC3)n2)cn1`: the cytotoxicity at 10 µM was 2.94%.

Consider `COc1ccc(Br)cc1CC(=O)N1CCCC1`, for which the cytotoxicity at 10 µM was -2.69%.

On to `Cc1ccc(OCC(O)CN2CCc3c(ncn3C3CC3)C2)cc1` (stereo not given), for which the cytotoxicity at 10 µM worked out at 0.2%.

Regarding `CC(C)CNC(=O)[C@H]1CCS(=O)(=O)[C@@H]2CN(Cc3cccnc3)C[C@H]12`, the cytotoxicity at 10 µM was -2.36%.

For the compound `COCCN(CC(F)F)c1cc(COC)nc2ncnn12`, the cytotoxicity at 10 µM worked out at 9.08%.

With `Cc1cc(CN2CCOC(CNc3cccnn3)C2)on1` (stereo not given), the cytotoxicity at 10 µM was -13.8%.

Consider `Cc1cccc(CN2CCN(C(=O)[C@@H]3CSCN3C)CC2)c1`, for which the cytotoxicity at 10 µM is -8.56%.

Turning to `CC(C)C(N)C1=NC(=C2N=CN=N2)NO1` (stereo not given), the cytotoxicity at 10 µM came out at 8.86%.

As for `CC(NC(=O)CCCc1ccc(Cl)cc1)c1n[nH]c(=O)[nH]1` (stereo not given), the cytotoxicity at 10 µM was 3.26%.

On to `Cc1nn(C)c(N(C)C)c1CNCCC(=O)NC1CCCCC1`, for which the cytotoxicity at 10 µM was -13.4%.

In the case of `CC(C)n1[nH]c(=O)c2c1NC(=O)CC2c1cccc(O)c1` (stereo not given), the cytotoxicity at 10 µM was 10.6%.

On to `CSc1ncccc1C(=O)N1CCC(c2nc3c(C)cccc3[nH]2)CC1`, for which the cytotoxicity at 10 µM was -20%.

Take `CCOCC1CN(S(=O)(=O)N(C)C)Cc2cnn(CC3CC3)c21` (stereo not given): the cytotoxicity at 10 µM is 12%.

As to `CN(CCn1cnnc1)C(=O)c1ccnc(OC2CCC2)c1`, the cytotoxicity at 10 µM worked out at 5.1%.

Regarding `Cc1nc(C(C)(C)NCc2nnc(C(C)C)o2)sc1C`, the cytotoxicity at 10 µM is 6.35%.

`CCN(CC)Cc1ccccc1NC(=O)N(C)Cc1ccc(OC)cc1`: the cytotoxicity at 10 µM stood at 10.7%.

Take `Cc1ccccc1C(C(=O)N(C)CCc1cn[nH]c1)N(C)C` (stereo not given): the cytotoxicity at 10 µM was -5.86%.

Turning to `CCC(C)C(=O)NCc1cc(Br)c(OC)c(OC)c1` (stereo not given), the cytotoxicity at 10 µM came out at 2.42%.

With `Cc1ccc(NC(=O)N(C)C)c(C(=O)OCC(=O)NC2CCCC2)c1`, the cytotoxicity at 10 µM was -8.03%.

Take `COc1ccc(Br)c(C(=O)NCCNc2ccc(C(F)(F)F)cn2)c1`: the cytotoxicity at 10 µM turned out to be 12.7%.

Take `Cc1noc(C)c1CSCc1nc(N)c2ccccc2n1`: the cytotoxicity at 10 µM was 5.15%.

As to `CCN(CC)C(CNS(=O)(=O)c1ccc(C(=O)NC)cc1)c1ccco1` (stereo not given), the cytotoxicity at 10 µM was 4.62%.

For the compound `COc1cccc2c3c(c(=O)[nH]c12)CC(C)(C)O3`, the cytotoxicity at 10 µM is -6.1%.

Regarding `Cc1oc(-c2cccs2)nc1C(=O)N1CCCC1Cn1cccn1` (stereo not given), the cytotoxicity at 10 µM is -7.22%.

As to `O=C(c1ccco1)N1C[C@H]2CN(Cc3cccc(F)c3)C(=O)[C@H]2C1`, the cytotoxicity at 10 µM was -78.2%.

With `CC(Cc1ccc2c(c1)OCO2)c1cn(CCN2CCCC2)nn1` (stereo not given), the cytotoxicity at 10 µM was found to be 7.09%.

Regarding `c1csc(-c2noc(CN3CCCCC3Cn3cccn3)n2)c1` (stereo not given), the cytotoxicity at 10 µM is -15.4%.

On to `Cc1nccc(CNS(=O)(=O)N(C)Cc2ccc(Cl)cc2)n1`, for which the cytotoxicity at 10 µM turned out to be 29.5%.

`O=C(NCC1CC2(CO1)CN(c1nncs1)C2)C1CCC1` (stereo not given): the cytotoxicity at 10 µM was -103%.

Turning to `CC(=O)Nc1nc(C2CN(C(=O)C3CCC3)C2)cs1`, the cytotoxicity at 10 µM is -21.9%.

For the compound `Cc1nc(-c2cnn(C)c2)sc1C(=O)NCc1ccc(C)n1C`, the cytotoxicity at 10 µM was 9.25%.

With `CCN(Cc1cc(F)ccc1Cl)C1CCS(=O)(=O)C1` (stereo not given), the cytotoxicity at 10 µM came out at 5.29%.

`CCNC(=O)C1CN(Cc2c(-c3cc(C)on3)nn(C)c2Cl)CCO1` (stereo not given): the cytotoxicity at 10 µM was -4.37%.

As for `COCCN(C)C(=O)c1nc2c(s1)CCCN2c1ccc(C)nn1`, the cytotoxicity at 10 µM is -2.4%.

On to `O=C(NC(Cc1ccsc1)c1nccs1)C1CC1` (stereo not given), for which the cytotoxicity at 10 µM is -28.3%.

Take `Cc1ccc(C(=O)N2CCOC3(CCCC3)C2)c(=O)[nH]1`: the cytotoxicity at 10 µM is 7.87%.

In the case of `Cc1cc2cc(C(=O)N[C@@H]3CC[C@@H](N4CCOCC4)[C@@H]3O)ccc2o1`, the cytotoxicity at 10 µM is -1.85%.

As for `CCN(CC)S(=O)(=O)NCC1Cc2ccccc2O1` (stereo not given), the cytotoxicity at 10 µM worked out at 0.477%.
